# Assay outcomes deposited in PubChem by several laboratories.
# Rows were chosen to be rich in hits. Some 2.1% of all compounds tested hit in one or more screens of this group.
# EBI2 block – EBI2 (human) antagonism | P32249 | EBI2 beta-arrestin recruitment, luminescence, 7a,25-OHC stimulated | inhibition, % at 5 µM | actives 0.81% (n = 360,000) | AID 651636; in the data active = inhibition above about 38%;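 also: enzyme fragment complementation signal reports receptor beta-arrestin coupling in cells; 0% = agonist plus DMSO wells and 100% = wells without agonist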
# CXCR6 block – inhibitors of human CXCR6 receptor | inhibition, % at 20 µM | O00574 | CHO-K1 PathHunter CXCR6 beta-arrestin, luminescence | actives 0.36% (n = 360,000); in the data active = inhibition above about 34%, passing the limit was not always enough;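 also: antagonist mode with CXCL16 agonist at 10 nM final; 0% = 10 nM CXCL16 with DMSO and 100% = unstimulated wells without agonist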
# CCR6 antag – blocks CCL20-driven beta-arrestin recruitment at human CCR6; CHO-K1 CCR6 PathHunter beta-arrestin, luminescence, CCL20-stimulated; inhibition, % at 20 µM; actives 0.49% (n = 340,000);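 active = compounds whose inhibition of the agonist-driven luminescence signal at 20 µM reaches about 50%, limit read from the data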;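 also: cells stimulated with CCL20 at 14 nM final; plate controls were DMSO with CCL20 for no effect and DMSO without agonist for full effect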
# Target sequence (P51684 whole entry, looked up): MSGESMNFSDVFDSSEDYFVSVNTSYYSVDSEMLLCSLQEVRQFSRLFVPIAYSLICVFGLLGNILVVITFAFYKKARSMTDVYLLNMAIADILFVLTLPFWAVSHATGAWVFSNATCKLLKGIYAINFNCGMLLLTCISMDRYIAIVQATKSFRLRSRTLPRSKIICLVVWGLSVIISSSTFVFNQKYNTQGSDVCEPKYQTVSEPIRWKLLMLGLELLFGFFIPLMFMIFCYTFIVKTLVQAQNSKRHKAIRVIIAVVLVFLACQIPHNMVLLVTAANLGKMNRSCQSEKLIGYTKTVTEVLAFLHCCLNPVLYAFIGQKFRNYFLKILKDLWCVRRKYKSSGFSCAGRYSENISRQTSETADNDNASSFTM
# APJ antagonist – antagonists of human APJ apelin receptor; CHO-K1 APJ beta-arrestin complementation, luminescence; actives 0.32% (n = 330,000); inhibition, % at 20 µM; P35414;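 active = inhibition above about 40% at 20 µM, limit read from the data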;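 also: cells challenged with 10 nM apelin-13 agonist together with compound; plate controls were apelin-13 plus DMSO wells for no effect and DMSO wells lacking apelin-13 for full effect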
# HTR2A ag – mouse HTR2A agonism via beta-arrestin recruitment | P35363 | CHO-K1 mHTR2A beta-arrestin complementation, luminescence; percent of 30 µM serotonin response | activation, % at 7.6 µM | actives 0.66% (n = 360,000) | AID 624169;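 active = activation above a run cutoff, the mean activation of all tested compounds plus 3 SD, cut at about 14% in these data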;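 also: 0% = plate median of compound wells and 100% = 30 µM serotonin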
# APJ agonist – agonists of human APJ apelin receptor | P35414 | CHO-K1 APJ PathHunter beta-arrestin, luminescence; 0% DMSO wells, 100% apelin | activation, % at 20 µM | actives 0.11% (n = 330,000);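 active = activation more than six SD over the plate average, tested at 20 µM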;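 also: 0% = DMSO alone and 100% = apelin-13 at 10 nM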
#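 Material: engineered CHO-K1 APJ arrestin reporter cells; amount: 1000 CHO-K1 reporter cells seeded per well; incubation: compound stimulation 90 min at 25 °C, detection 60 min; signal: luminescent beta-gal fragment complementation, chemiluminescent substrate; read-out basis: APJ agonist activity; controls: DMSO-only wells as negative, 10 nM Apelin-13 as positive control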
# MOR ag counter – OPRM1 agonism in mouse HTR2A counterscreen. AID 624380. activation, % at 9.3 µM. shares compounds with HTR2A ag. actives 5.3% (n = 2,300). U2OS OPRM1 beta-arrestin PathHunter, luminescence; DMSO 0%, DAMGO 9.3 µM 100%;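 active = mean activation above the mean of DMSO-only wells plus 3 SD, cut at about 0.5% in these data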
# Target sequence (P35372 whole entry, looked up): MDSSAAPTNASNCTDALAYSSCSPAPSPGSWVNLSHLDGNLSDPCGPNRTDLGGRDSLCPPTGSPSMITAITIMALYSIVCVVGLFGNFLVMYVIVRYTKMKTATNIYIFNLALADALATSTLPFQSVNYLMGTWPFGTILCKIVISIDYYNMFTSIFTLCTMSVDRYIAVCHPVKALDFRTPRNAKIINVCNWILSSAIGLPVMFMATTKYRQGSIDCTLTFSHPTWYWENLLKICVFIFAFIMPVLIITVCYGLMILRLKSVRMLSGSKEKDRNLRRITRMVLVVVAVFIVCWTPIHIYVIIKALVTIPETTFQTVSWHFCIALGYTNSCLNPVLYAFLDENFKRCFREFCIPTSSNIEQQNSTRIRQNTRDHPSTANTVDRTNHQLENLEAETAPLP
# HTR2A ag conf – confirmation of mouse HTR2A serotonin receptor agonists; activation, % at 7.6 µM; shares compounds with HTR2A ag; AID 624381; CHO-K1 PathHunter beta-arrestin recruitment, luminescence; DMSO 0%, 30 µM serotonin 100%; actives 19% (n = 2,300);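 active = mean activation across triplicates above the hit threshold derived in the original primary screen, cut at about 15% in these data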
# EBI2 conf – EBI2 (human) antagonism, single concentration confirmation | shares compounds with EBI2 block | EBI2 beta-arrestin luminescence, 7a,25-OHC antagonism | inhibition, % at 5 µM | actives 29% (n = 2,400);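 active = inhibition of at least 50%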
# EBI2 agonist – counter-screen for EBI2 antagonists: EBI2 agonist activity. shares compounds with EBI2 block. EBI2-expressing cells, agonist mode, luminescence, 60 min; 0% vehicle, 100% 7α,25-dihydroxycholesterol control. activation, % at 5 µM. 2,400 tested, under 10 active;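 active = activation of at least 50%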
# bGal counter – counter-screen for EBI2 antagonists: E. coli beta-galactosidase inhibition; purified beta-galactosidase, luminescent Galacton Star, 15 min; inhibition, % at 5 µM; shares compounds with EBI2 block; actives 1% (n = 2,400);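 active = replicate-average signal at least 3 plate SD below neutral wells, shown as high inhibition, flagging enzyme-inhibiting false positives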;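 also: 0% = DMSO wells with enzyme and 100% = wells lacking enzyme; higher means stronger loss of beta-gal luminescence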
# * hit, by the source's call; / = not tested or not shown.
SMILES,EBI2 block,CXCR6 block,CCR6 antag,APJ antagonist,HTR2A ag,APJ agonist,EBI2 conf,EBI2 agonist,bGal counter,others
N#Cc1ccc(C(=O)Nc2ccc3ccccc3c2)cc1,59.6*,-4.2,4.1,1.5,-10.5,-1.4,51.2*,2.7,1.5,
COc1ccc2c(CC(=O)OCC(=O)c3ccc(F)cc3)coc2c1,-3.3,-8.2,5.8,2.5,-5.9,-7.2,/,/,/,
COc1ccc(-n2cc(-c3ccccc3)nc2SC)cc1,42.2*,-0.8,11.7,20.0,-5.3,0.8,34.5,-0.2,3.5,
O=C(/C=C/c1ccc([N+](=O)[O-])cc1)N1CCN(S(=O)(=O)c2ccccc2)CC1,90.4*,-11.8,-8.5,-6.2,17.6*,4.0,61.5*,-0.7,-12.8,MOR ag counter=-0.2;HTR2A ag conf=-4.2
CC1(C)CC(=O)C2=C(C1)N(c1cccc(O)c1)C1=C(C2)C(=O)CC(C)(C)C1,2.5,0.8,8.0,4.5,-4.4,1.2,/,/,/,
Cn1cc(CN2CCC(n3nccc3NC(=O)c3ccc4c(c3)OCO4)CC2)cn1,-1.4,1.3,/,/,-2.7,/,/,/,/,
CC(C)(C)c1nnc(NC(=O)c2cc(-c3ccccc3)nc3ccccc23)s1,-29.8,-7.0,-2.2,6.2,1.3,1.6,/,/,/,
O=C(NCc1ccccc1)C1CCC(CNc2c(N3CCCCC3)c(=O)c2=O)CC1 (centres undefined),4.4,6.9,8.9,-54.9,1.0,0.6,/,/,/,
CCCC1NC(=O)c2cc3ccccc3cc2-n2c1nc1ccc(C)cc1c2=O (centres undefined),57.3*,-7.5,/,/,0.6,/,43.5,2.1,7.2,
COc1ccc([C@H]2CC(=O)C=C(c3ccc(Cl)c(F)c3)C2)cc1,50.8*,-4.3,15.0,14.8,0.5,-1.7,52.4*,-1.1,-5.8,
COc1ccc(N2CC(C(=O)Nc3ccc(S(=O)(=O)N4CCCC4)cc3)CC2=O)cc1 (centres undefined),50.1*,0.0,6.0,8.7,14.6*,-0.1,16.6,-0.3,-11.5,MOR ag counter=-0.6;HTR2A ag conf=-5.3
CCOc1ccc2oc(C(=O)OCC(=O)N3CCCC(C)C3)c(C)c2c1 (centres undefined),9.5,6.5,18.0,8.1,3.4,-4.4,/,/,/,
CC(C)n1cc(C(N)=S)c(=O)n(Cc2ccccc2)c1=O,1.8,4.1,7.8,7.6,-1.6,-2.7,/,/,/,
CCOC(=O)c1c(NC(=O)c2ccno2)c2cc([N+](=O)[O-])ccc2n1C,-5.3,4.0,3.1,21.1,4.9,-3.0,/,/,/,
CC(C)(C)Nc1ncnc2sc(-c3ccccc3)cc12,73.0*,-16.1,1.6,-9.0,23.0*,4.2,39.6,5.1,8.9,MOR ag counter=0.5*;HTR2A ag conf=5.2
COc1cc(S(=O)(=O)NC2CCCC2)ccc1Cl,-3.7,2.7,-16.4,-4.5,-1.8,-2.8,/,/,/,
CCc1ccc(CN(C)CC(O)COc2cccc3ccccc23)cc1 (centres undefined),-3.3,-4.4,-6.0,4.8,-9.0,-2.5,/,/,/,
CC(=O)/C=C\c1ccc(OC(=O)c2cccnc2)cc1,4.2,0.2,-9.5,7.2,1.1,2.4,/,/,/,
Cc1cccc(OCC(=O)NC2CCCc3ccccc32)c1C (centres undefined),57.5*,1.3,11.9,-9.4,-7.2,-3.7,58.2*,-1.2,-20.9,
COc1ccc(-c2cc(-c3nnc(COC(=O)c4ccc(O)cc4)o3)c3ccccc3n2)cc1OC,45.7*,4.7,-2.9,-31.1,-1.6,-1.2,8.3,4.1,5.5,
CCOc1ccc(NC(=S)N2c3ccccc3CC2C)cc1 (centres undefined),65.5*,-17.4,-6.5,-9.9,15.9*,-0.1,-5.4,0.5,5.2,MOR ag counter=-0.5;HTR2A ag conf=-0.6
CC(=O)c1ccc(N2CCN(C(=O)c3cc(-c4ccncc4)nc4ccc(Cl)cc34)CC2)cc1,45.2*,-25.2,-1.7,-30.4,14.8*,18.2,25.3,1.6,8.1,MOR ag counter=-0.6;HTR2A ag conf=-3.4
CCNC(=O)NC(=O)CN(C)c1ccccc1,0.8,-3.0,9.7,-25.2,-3.5,0.5,/,/,/,
Cc1ccc(Nc2nc(-c3cccnc3)cs2)cc1C,48.9*,-4.2,8.3,-29.1,1.4,1.5,56.1*,2.0,1.8,
CCCc1cc(=O)[nH]c(SCC(=O)c2ccc3c(c2)OCCO3)n1,-4.1,1.6,9.6,-13.7,2.3,2.3,/,/,/,
SMILES,EBI2 block,CXCR6 block,CCR6 antag,APJ antagonist,HTR2A ag,APJ agonist,EBI2 conf,EBI2 agonist,bGal counter,others
CCCC(C(=O)NC1CCCC1)N(CC1CCCO1)C(=O)CNS(=O)(=O)c1ccccc1 (centres undefined),10.0,10.6,-9.3,13.1,-5.1,1.6,/,/,/,
CCOC(=O)C1=C(CS(=O)(=O)c2ccccc2)NC(=O)NC1c1ccc(OC)c(OC)c1 (centres undefined),-6.3,6.9,10.1,5.3,2.1,-4.6,/,/,/,
S=c1[nH]nc(COc2ccc(Cl)cc2)n1Cc1ccccc1,10.6,0.4,-2.1,3.0,6.0,-3.0,/,/,/,
COc1ccc(N=C2C(=Nc3ccc(OC)cc3)N(c3ccc(OC)cc3)C(=S)N2c2ccccc2)cc1,63.7*,0.3,1.7,16.8,16.0*,-4.1,18.5,0.8,4.3,MOR ag counter=-0.6;HTR2A ag conf=-2.7
Oc1ccc(C[C@H]2CNC(=S)N2CC2CCCN2C[C@H](Cc2ccc(O)cc2)N2C[C@H](Cc3ccccc3)N(CCc3ccccc3)C2=S)cc1 (some centres undefined),41.9*,5.9,10.9,/,-8.9,/,17.0,-0.5,8.0,
O=C(Nc1ccc(Cl)cc1F)c1ccc2c(c1)C(=O)N(Cc1ccncc1)C2=O,50.6*,-14.3,-6.2,2.9,19.4*,0.4,28.8,1.9,5.3,MOR ag counter=-0.4;HTR2A ag conf=-6.4
CC(=O)NC(Cc1ccccc1)C(=O)NC1CCN(C(=O)c2ccc([N+](=O)[O-])cc2)CC1 (centres undefined),6.6,2.0,9.0,6.2,1.0,-0.4,/,/,/,
COc1cccc(C(=O)NC(=S)Nc2cccnc2)c1,-12.3,22.9,33.8,21.1,5.1,-5.3,/,/,/,
CC1CCc2c(sc3ncnc(NCCCOC(C)C)c23)C1 (centres undefined),45.0*,-13.6,20.4,-9.2,-2.7,2.4,33.1,0.5,1.1,
